Source: ChEMBL document CHEMBL4393719, “Tetrahydro-3-benzazepines with fluorinated side chains as NMDA and σ1 receptor antagonists: Synthesis, receptor affinity, selectivity and antiallodynic activity” (Eur J Med Chem, 2019)

Test system: not listed separately
Assay: Displacement of [3H] ifenprodil from GluN2B/GluN1a (unknown origin) expressed in mouse L(tk-) cell membranes incubated for 120 mins by scintillation counting method
Parameters: species or system Homo sapiens
Settings: not given
Method in brief: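 Membranes from mouse L(tk-) cells co-transfected with dexamethasone-inducible GluN1a/GluN2B (1:5), induced 24 h with 4 μM dexamethasone plus 4 μM ketamine.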

| SMILES | Ki [nM] |
| --- | --- |
| COc1ccc2c(c1)CCN(CC(F)CCc1ccccc1)CC2O (stereo unspecified) | 506 |
| FC(CCc1ccccc1)CN1CCc2ccccc2CC1 (stereo unspecified) | 239 |
| COc1ccc2c(c1)CCN(CCCCc1ccccc1)CC2 | 55 |
| FCCOc1ccc2c(c1)CCN(CCC(F)Cc1ccccc1)CC2 (stereo unspecified) | 348 |
| COc1ccc2c(c1)CCN(CCC(F)Cc1ccccc1)CC2O (stereo unspecified) | 630 |

Target: Sigma non-opioid intracellular receptor 1 (Cavia porcellus, UniProt Q60492);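 further: radioligand displacement of [3H]-(+)-pentazocine from guinea pig brain cortex membranes, 120 min incubation, bound radioactivity read by scintillation counting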
Sequence (Q60492 whole entry): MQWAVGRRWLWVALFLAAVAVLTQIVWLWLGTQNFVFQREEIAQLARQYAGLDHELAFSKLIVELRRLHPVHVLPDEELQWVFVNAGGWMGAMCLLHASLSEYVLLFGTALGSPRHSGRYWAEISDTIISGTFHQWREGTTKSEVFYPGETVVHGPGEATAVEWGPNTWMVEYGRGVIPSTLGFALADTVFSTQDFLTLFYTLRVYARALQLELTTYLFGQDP
Type: cell membranes
Settings: not given

| SMILES | Ki [nM] |
| --- | --- |
| COc1ccc2c(c1)CCN(CC(F)CCc1ccccc1)CC2O (stereo unspecified) | 585 |
| FC(CCc1ccccc1)CN1CCc2ccccc2CC1 (stereo unspecified) | 108 |
| COc1ccc2c(c1)CCN(CCC(F)Cc1ccccc1)CC2O (stereo unspecified) | 210 |

More lines, now with the values ahead:

| Ki [nM] | SMILES |
| --- | --- |
| 11 | COc1ccc2c(c1)CCN(CCCCc1ccccc1)CC2 |
| 25 | FCCOc1ccc2c(c1)CCN(CCC(F)Cc1ccccc1)CC2 (stereo unspecified) |

Target: T1, Sigma intracellular receptor 2 (Rattus norvegicus, UniProt Q5U3Y7)
T1 sequence (Q5U3Y7 whole entry): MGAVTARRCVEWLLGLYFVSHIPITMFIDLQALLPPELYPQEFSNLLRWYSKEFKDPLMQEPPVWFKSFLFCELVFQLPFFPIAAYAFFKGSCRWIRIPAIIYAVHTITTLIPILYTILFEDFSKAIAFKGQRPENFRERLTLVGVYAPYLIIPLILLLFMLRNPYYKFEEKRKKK
Assay: Displacement of [3H]-di-o-tolylguanidine from sigma2 receptor in rat liver membranes incubated for 120 mins by scintillation counting method
Type: cell membranes
Settings: not given

| SMILES | Ki [nM] |
| --- | --- |
| COc1ccc2c(c1)CCN(CC(F)CCc1ccccc1)CC2O (stereo unspecified) | 7900 |
| FC(CCc1ccccc1)CN1CCc2ccccc2CC1 (stereo unspecified) | 333 |
| COc1ccc2c(c1)CCN(CCC(F)Cc1ccccc1)CC2O (stereo unspecified) | 4500 |

Further lines, results first:

| Ki [nM] | SMILES |
| --- | --- |
| 56 | COc1ccc2c(c1)CCN(CCCCc1ccccc1)CC2 |
| 524 | FCCOc1ccc2c(c1)CCN(CCC(F)Cc1ccccc1)CC2 (stereo unspecified) |

Test system: not listed separately
Assay: Selectivity ratio of Ki for sigma2 receptor in rat liver membranes to ratio of Ki for GluN2B/GluN1a (unknown origin) expressed in mouse L(tk-) cell membranes
Type: cell-based
Settings: not given

| SMILES | Ratio Ki |
| --- | --- |
| COc1ccc2c(c1)CCN(CC(F)CCc1ccccc1)CC2O (stereo unspecified) | 15 |
| COc1ccc2c(c1)CCN(CCC(F)Cc1ccccc1)CC2O (stereo unspecified) | 7 |

Species on record: Sus scrofa
Settings: at 1 µM

| SMILES | inhibition [%] |
| --- | --- |
| COc1ccc2c(c1)CCN(CC(F)CCc1ccccc1)CC2O (stereo unspecified) | 0 |
| FC(CCc1ccccc1)CN1CCc2ccccc2CC1 (stereo unspecified) | 0 |
| COc1ccc2c(c1)CCN(CCCCc1ccccc1)CC2 | 0 |
| COc1ccc2c(c1)CCN(CCC(F)Cc1ccccc1)CC2O (stereo unspecified) | 0 |
